An excerpt weighted towards active compounds, which were near 9.4% of everything screened.
T cruzi repl = T. cruzi replication inhibition. T. cruzi beta-gal in NIH3T3, luminescence, 90 h. inhibition, % (concentration not given with the values). actives 1.4% (n = 300,000). AID 1885;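 active = mean inhibition across valid replicates above about 55%, limit read from the data; inconclusive = mean below that limit but half or more replicates reach it; inactive = mean below it, under half of replicates reach it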;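 also: signal also drops with host cell toxicity which is not excluded here; 0% = plate median of DMSO wells and 100% = zero luminescence signal; higher percent means less beta-gal luminescence so fewer parasites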
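compound dosing = single 50 nL compound addition per well in DMSO | material = NIH/3T3 host cells with β-galactosidase reporter T. cruzi | input = 5,000 host fibroblasts per well | timing = ≥90 h infection period, 3 h prior cell attachment | read-out basis = percent inhibition of parasite-derived β-gal signal | detection = GalScreen β-gal luminescence, detergent lysis, 60 min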
Mdm2 MdmX PPI = human Mdm2/MdmX binding inhibition; SaOS-2 split-luciferase Mdm2/MdmX complementation, luminescence; inhibition, % at 8 µM; actives 3% (n = 330,000); AID 485346;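 active = inhibition of at least 50% at 8 µM in the primary screen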
Target sequence (O15151 whole entry, looked up): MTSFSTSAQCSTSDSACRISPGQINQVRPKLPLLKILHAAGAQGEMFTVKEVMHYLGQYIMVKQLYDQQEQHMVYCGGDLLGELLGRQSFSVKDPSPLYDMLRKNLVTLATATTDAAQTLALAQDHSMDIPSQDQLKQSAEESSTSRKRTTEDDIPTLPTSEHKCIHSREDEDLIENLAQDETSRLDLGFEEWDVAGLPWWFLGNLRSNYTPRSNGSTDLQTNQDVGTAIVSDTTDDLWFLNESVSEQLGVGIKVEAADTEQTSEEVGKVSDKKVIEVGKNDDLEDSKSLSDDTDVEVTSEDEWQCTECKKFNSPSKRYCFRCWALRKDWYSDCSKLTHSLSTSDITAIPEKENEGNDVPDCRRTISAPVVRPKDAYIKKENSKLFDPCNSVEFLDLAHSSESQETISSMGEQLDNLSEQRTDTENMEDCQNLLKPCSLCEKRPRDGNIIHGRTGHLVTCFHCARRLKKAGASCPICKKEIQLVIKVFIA
Target sequence (Q00987 whole entry, looked up): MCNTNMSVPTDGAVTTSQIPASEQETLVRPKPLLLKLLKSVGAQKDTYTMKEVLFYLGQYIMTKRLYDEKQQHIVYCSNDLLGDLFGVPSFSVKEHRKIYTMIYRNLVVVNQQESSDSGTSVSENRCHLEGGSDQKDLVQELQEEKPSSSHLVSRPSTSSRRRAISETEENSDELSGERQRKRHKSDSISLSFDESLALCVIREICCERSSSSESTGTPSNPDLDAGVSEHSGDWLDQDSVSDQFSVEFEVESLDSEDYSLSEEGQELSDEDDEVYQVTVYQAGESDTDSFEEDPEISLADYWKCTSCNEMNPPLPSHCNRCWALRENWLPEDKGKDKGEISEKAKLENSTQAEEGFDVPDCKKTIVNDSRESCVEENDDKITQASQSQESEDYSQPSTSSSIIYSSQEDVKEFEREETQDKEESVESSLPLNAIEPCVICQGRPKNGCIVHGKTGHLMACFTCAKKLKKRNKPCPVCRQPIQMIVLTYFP
L major viab = reduces viability of Leishmania major promastigotes. inhibition, % at 10 µM. actives 9% (n = 200,000). resazurin fluorescence viability. AID 1063; in the data active = inhibition above about 50%;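 also: promastigotes grown with compound for 44 hours at 28 °C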
CSC inhib = cancer stem cell inhibition. cancer stem cell-like cells viability, luminescence. inhibition, % at 7.5 µM. actives 1.1% (n = 300,000). AID 2717; in the data active = inhibition above about 75%; inconclusive = no clear call, values can overlap the other calls; tested in HMLE shEcad cells
Beta apoptosis = beta cell apoptosis inhibition | INS-1E cytokine-induced death, ATP luminescence, 48 h; percent of positive-control rescue, neutral wells zero | protection from apoptosis, % (no concentration beside the values) | actives 0.8% (n = 300,000);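 active = Every replicate reaches about 75%, or at least half do and their mean reaches it too, limit read from the data; inconclusive = At least half of replicates reach the limit but their mean does not; inactive = Under half of replicates reach the limit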;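 also: 0% = cytokine-treated negative control wells and 100% = positive control rescue; higher means more ATP so stronger rescue from cytokine killing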
SKKanGAS inh = SKKanGAS growth inhibition; S. pyogenes SKKanGAS, kanamycin growth, BacTiter-Glo, 6 h; inhibition, % at 7.5 µM; AID 1662; actives 1.3% (n = 300,000);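 active = mean replicate score, as percent of positive control median, at least 50; inconclusive = mean below 50 but one replicate at or above 50; inactive = mean and every replicate below 50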;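 also: strain carries kanamycin resistance gene driven by streptokinase promoter and grows in 40 µg/ml kanamycin; loss of luminescence reflects streptokinase promoter inhibition or plain growth inhibition; 0% = median of DMSO wells and 100% = positive control at its reference dose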
Mdm2 MdmX conf = confirmation of human Mdm2/MdmX interaction inhibitors. shares compounds with Mdm2 MdmX PPI. Mdm2-MdmX binding, luminescent assay. inhibition, % at 8 µM. actives 55% (n = 10,000). AID 489028; in the data active = inhibition above about 40%
Full FLuc ctr = counter-screen for Mdm2/MdmX inhibitors: full-length luciferase; inhibition, % at 8 µM; shares compounds with Mdm2 MdmX PPI; actives 77% (n = 6,200); SaOS-2 full-length luciferase counterscreen, luminescence;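 active = mean inhibition at 8 µM reaching about 37%, which flags the compound as non-specific, limit read from the data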;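 also: p53-null SaOS-2 cells with luciferase driven by a doxycycline-inducible promoter; compound on cells about two nights before reading with doxycycline added after day one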
Active calls of the source: *.

Screening CCOC(=O)C1=C(C)Nc2nnnn2C1c1ccccc1Cl (stereo not given) returned Mdm2 MdmX PPI -15, L major viab 8, CSC inhib -10 and Beta apoptosis 1.
For COc1ccccc1NC(=S)N(Cc1ccco1)Cc1cc2cc(C)c(C)cc2[nH]c1=O the results were T cruzi repl -2, Mdm2 MdmX PPI 59*, L major viab 37, CSC inhib -11, Beta apoptosis 9, SKKanGAS inh 16, Mdm2 MdmX conf 54* and Full FLuc ctr 56*.
`CCOc1cccc(OCCOCCN2CCCC2)c1` gave T cruzi repl 1, Mdm2 MdmX PPI 13, L major viab -6, CSC inhib -15, Beta apoptosis -13 and SKKanGAS inh 1.
Cc1cccc(C(=O)O/N=C(\N)c2ccc(Cl)cc2)c1 was read as T cruzi repl 3, Mdm2 MdmX PPI 51*, CSC inhib -15, Beta apoptosis -1, SKKanGAS inh -3 and Mdm2 MdmX conf -13.
COc1ccc(OC)c(-c2cc(-c3cccnc3)nc(N)c2C#N)c1 was read as T cruzi repl -46, Mdm2 MdmX PPI 63*, CSC inhib 76*, Beta apoptosis 3, SKKanGAS inh 20, Mdm2 MdmX conf 62* and Full FLuc ctr 76*.
Screening CN(C)CCCNc1cc(C(C)(C)C)nc2c(-c3ccccc3)cnn12 returned T cruzi repl 56*, Mdm2 MdmX PPI 100*, CSC inhib 99*, Beta apoptosis 113*, SKKanGAS inh 29, Mdm2 MdmX conf 52* and Full FLuc ctr 72*.
`FC(F)(F)c1cccc(NC(=S)N2CCCC2)c1` gave T cruzi repl -17, Mdm2 MdmX PPI 4 and SKKanGAS inh inconclusive.
`O=C(Cc1ccc(S(=O)(=O)N2CCOCC2)s1)NCC(=O)Nc1ccccc1Br` gave T cruzi repl -2, Mdm2 MdmX PPI 8, CSC inhib 6, Beta apoptosis 0 and SKKanGAS inh 1.
For CNS(=O)(=O)c1cn(CC(=O)NCc2ccc(N(C)C)cc2)cc1S(=O)(=O)NC the results were T cruzi repl -2, Mdm2 MdmX PPI 9, CSC inhib 4, Beta apoptosis -2 and SKKanGAS inh -8.
Screening COC(=O)CCC(=O)NC(=S)Nc1sc(C)c(C)c1C(N)=O returned T cruzi repl -27, Mdm2 MdmX PPI 61*, L major viab 45, CSC inhib 1, SKKanGAS inh -7, Mdm2 MdmX conf 58* and Full FLuc ctr 91*.
CN(c1ccccc1)S(=O)(=O)c1ccc(NC(=O)c2nc(S(C)(=O)=O)ncc2Cl)cc1 was read as T cruzi repl -6, Mdm2 MdmX PPI 98*, CSC inhib -9, Beta apoptosis 99*, SKKanGAS inh -7, Mdm2 MdmX conf 100* and Full FLuc ctr 51*.
O=C(Cn1cnc2c(nnn2-c2cccc(F)c2)c1=O)Nc1ccc2c(c1)OCCO2 was read as T cruzi repl -7, Mdm2 MdmX PPI 52*, CSC inhib -12, SKKanGAS inh 37 and Mdm2 MdmX conf 21.
NC(=O)N/N=C\c1cc(Br)ccc1O was read as T cruzi repl -3, Mdm2 MdmX PPI 3, L major viab -12 and SKKanGAS inh -2.
For CC(C)CC(=O)c1c(O)c(C=O)c(O)c2c1O[C@@]1(C)[C@@H](C2)C[C@H]2C[C@@H]1C2(C)C the results were Mdm2 MdmX PPI 59*, CSC inhib 107*, Beta apoptosis 2 and Mdm2 MdmX conf -3.
`COc1ccc(OCC(=O)Nc2cc(-c3nn(C)c(=O)c4ccccc34)ccc2N2CCOCC2)cc1` gave T cruzi repl 2, Mdm2 MdmX PPI 67*, CSC inhib 17, Beta apoptosis -15, SKKanGAS inh 5 and Mdm2 MdmX conf 19.
`O=C(NNc1cccc(Cl)n1)c1ccccc1CC[N+](=O)[O-]` gave T cruzi repl 3, Mdm2 MdmX PPI 92*, L major viab -9, CSC inhib -2, Beta apoptosis 1, SKKanGAS inh 4 and Mdm2 MdmX conf -9.
For Cc1ccc(C)c(NC(=O)COC(=O)COc2cccc3c2OC(C)(C)C3)c1 the results were T cruzi repl -10, Mdm2 MdmX PPI -29, CSC inhib -5, Beta apoptosis -3 and SKKanGAS inh -9.
Screening COc1cnc(SC)nc1Nc1ccc(C#N)cc1 returned T cruzi repl 0, Mdm2 MdmX PPI 18, CSC inhib -12, Beta apoptosis 4 and SKKanGAS inh 6.
For COc1ccc(-n2ncc3c(=O)n(CC(=O)Nc4ccc5c(c4)OCCO5)cnc32)cc1 the results were T cruzi repl -9, Mdm2 MdmX PPI 30, Beta apoptosis 6 and SKKanGAS inh -10.
CC(=O)OCCCNc1cc(Sc2nc3ccccc3s2)c2nonc2c1[N+](=O)[O-] was read as T cruzi repl 69*, Mdm2 MdmX PPI 100*, L major viab 65*, CSC inhib 76*, Beta apoptosis -5, SKKanGAS inh 91*, Mdm2 MdmX conf 77* and Full FLuc ctr 52*.
COc1ccc(-n2c(C)c([N+](=O)[O-])c3ccc(O)c(CN4CCCCC4)c32)cc1 was read as T cruzi repl 7, Mdm2 MdmX PPI 77*, L major viab 7, CSC inhib 15, Beta apoptosis 3, SKKanGAS inh 5, Mdm2 MdmX conf 58* and Full FLuc ctr 29.
O=[N+]([O-])c1ccc(S(=O)(=O)c2cccc(C(F)(F)F)c2)nc1 was read as T cruzi repl 66*, Mdm2 MdmX PPI 95*, CSC inhib 6, Beta apoptosis 57, SKKanGAS inh 6, Mdm2 MdmX conf 100* and Full FLuc ctr 0.
`CC1CCCC(CC(=O)O)(CC(=O)O)C1` (stereo not given) gave T cruzi repl -4, Mdm2 MdmX PPI 9, CSC inhib -20, Beta apoptosis 1 and SKKanGAS inh 3.
For O=C(Nc1ccc(Cl)cn1)c1ccc(-c2cc(Cl)ccc2Cl)o1 the results were T cruzi repl 1, Mdm2 MdmX PPI 74*, L major viab -8, CSC inhib 19, Beta apoptosis -4, SKKanGAS inh -10 and Mdm2 MdmX conf 4.
COc1ccc(/C=C(\C#N)C(=O)NCC(c2ccc(F)cc2)N2CCOCC2)cc1 (stereo not given) was read as T cruzi repl 4, Mdm2 MdmX PPI -6, CSC inhib -5, Beta apoptosis -13 and SKKanGAS inh -21.

Screens deposited in PubChem BioAssay by several laboratories.
